Experimental data taken from ChEMBL document CHEMBL1123780, “2'-Fluorinated arabinonucleosides of 5-(2-haloalkyl)uracil: synthesis and antiviral activity” (1987).
Values after ≈ are worked out from the molar mass of the structure shown.

Columns and labels:
[1] = system: HEp-2; assay: Proliferation of Hep-2 cells by propagation on day 4 by measuring optical density (absorbance) at 100 ug/mL; assay type: functional, Homo sapiens
Procedure, shortened: (§1)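 Cells were suspended in medium with compound and seeded at low density in 24-well dishes (Vero 5×10^4, HEp-2 1×10^5 cells/well), four wells per condition, and grown 4 days. Cells were stained with 0.01% neutral red in PBS for 2 h at 37 °C, washed, dried, and dissolved in ethanol/0.1 M NaH₂PO₄ (1:1). OD was read at 546 nm, taken as proportional to cell number.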

[2] = system: HEp-2; assay: Proliferation of Hep-2 cells by propagation on day 4 by measuring optical density (absorbance) at 30 ug/mL; assay type: functional, Homo sapiens; procedure, shortened: as §1
[3] = system: HEp-2; assay: Proliferation of Hep-2 cells by propagation on day 4 by measuring optical density (absorbance) at 330 ug/mL; assay type: functional, Homo sapiens; procedure, shortened: as §1
[4] = system: HEp-2; assay: Antiviral activity against HSV-1 (Brand) in human epithelial (Hep-2) cells; assay type: functional
Procedure, shortened: (§2)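 CPE inhibition: serial 3-fold compound dilutions in E-MEM, then virus and cell suspension (E-MEM plus 15% fetal calf serum) added together. Cell input set for a confluent monolayer in 1-2 days, virus input for 90-100% CPE in infected controls at 3 days. Plates then fixed and stained, and CPE estimated against infected untreated controls. Uninfected compound-treated cells included.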

[5] = system: HEp-2; assay: Antiviral activity against HSV-2 (K979) in human epithelial (Hep-2) cells; assay type: functional; procedure, shortened: as §2
[6] = Antiviral activity against HSV-2 (G) in Primary Rabbit Kidney (PRK) cells; assay type: functional; details: Oryctolagus cuniculus
[7] = system: Vero; assay: Proliferation of Vero cells by propagation on day 4 by measuring optical density (absorbance) at 100 ug/mL; assay type: functional, Chlorocebus sabaeus; procedure, shortened: as §1
[8] = system: Vero; assay: Proliferation of Vero cells by propagation on day 4 by measuring optical density (absorbance) at 30 ug/mL; assay type: functional, Chlorocebus sabaeus; procedure, shortened: as §1
[9] = system: Vero; assay: Proliferation of Vero cells by propagation on day 4 by measuring optical density (absorbance) at 330 ug/mL; assay type: functional, Chlorocebus sabaeus; procedure, shortened: as §1
[10] = system: Vero; assay: Antiviral activity against HSV-2 (K979) in Vero cells; assay type: functional; details: Chlorocebus sabaeus; procedure, shortened: as §2
[11] = system: Vero; assay: Antiviral activity against HSV-1 (Brand) in Vero cells; assay type: functional; details: Chlorocebus sabaeus; procedure, shortened: as §2
[12] = Antiviral activity against VZV (Ellen) in human lung fibroblast (HLF-1) cells; assay type: functional
[13] = Antiviral activity against HSV-1 (KOS) in Primary Rabbit Kidney (PRK) cells; assay type: functional; details: Oryctolagus cuniculus

`O=c1[nH]c(=O)n([C@@H]2O[C@H](CO)[C@@H](O)[C@@H]2F)cc1CCF` gave a Control [1] of 105%, a Control [2] of 113% and a Control [3] of 72%. It also gave an MIC [4] of 0.03 µg/mL (≈ 0.103 µM), an MIC [5] of 0.1 µg/mL (≈ 0.342 µM) and an MIC [6] of 0.2 µg/mL (≈ 0.684 µM). The Control [7] was 87%, the Control [8] was 98% and the Control [9] was 90%. It also gave an MIC [10] of 0.3 µg/mL (≈ 1.03 µM), an MIC [11] of 0.03 µg/mL (≈ 0.103 µM) and an MIC [12] of 0.03 µg/mL (≈ 0.103 µM). The MIC [13] was 0.2 µg/mL (≈ 0.684 µM).

Compound `O=c1[nH]c(=O)n([C@H]2C[C@H](O)[C@@H](CO)O2)cc1CCCl` has a Control [1] of 99%, a Control [2] of 104% and a Control [3] of 86%. It also gave an MIC [4] of 0.03 µg/mL (≈ 0.103 µM), an MIC [5] of 3 µg/mL (≈ 10.3 µM) and an MIC [6] of 2.1 µg/mL (≈ 7.22 µM). It also gave a Control [7] of 91%, a Control [8] of 84% and a Control [9] of 82%. It also gave an MIC [10] of 30 µg/mL (≈ 103 µM), an MIC [11] of 0.01 µg/mL (≈ 0.0344 µM) and an MIC [12] of 0.01 µg/mL (≈ 0.0344 µM). The MIC [13] was 0.14 µg/mL (≈ 0.482 µM).

`Nc1nc(=O)n([C@@H]2O[C@H](CO)[C@@H](O)[C@H]2F)cc1I` showed a Control [1] of 32%, a Control [2] of 64% and a Control [3] of 13%. It also gave an MIC [4] of 0.01 µg/mL (≈ 0.0269 µM), an MIC [5] of 0.03 µg/mL (≈ 0.0808 µM) and an MIC [6] of 0.03 µg/mL (≈ 0.0808 µM). It also gave a Control [7] of 43%, a Control [8] of 68% and a Control [9] of 24%. It also gave an MIC [10] of 0.1 µg/mL (≈ 0.269 µM), an MIC [11] of 0.01 µg/mL (≈ 0.0269 µM) and an MIC [12] of 0.01 µg/mL (≈ 0.0269 µM). The MIC [13] was 0.02 µg/mL (≈ 0.0539 µM).

For `NC1=NC(=O)C2N=CN(COCCO)C2=N1` (stereo not drawn), the Control [1] was 78%, the Control [2] was 89% and the Control [3] was 41%. The MIC [4] was 1 µg/mL (≈ 4.44 µM), the MIC [5] was 3 µg/mL (≈ 13.3 µM) and the MIC [6] was 0.04 µg/mL (≈ 0.178 µM). The Control [7] was 73%, the Control [8] was 77% and the Control [9] was 56%. For the same compound, the MIC [10] was 1 µg/mL (≈ 4.44 µM), the MIC [11] was 0.003 µg/mL (≈ 0.0133 µM) and the MIC [13] was 0.06 µg/mL (≈ 0.266 µM).

`O=c1[nH]c(=O)n([C@@H]2O[C@H](CO)[C@@H](O)[C@@H]2F)cc1CCCl` showed a Control [1] of 107%, a Control [2] of 116% and a Control [3] of 68%. It also gave an MIC [4] of 0.1 µg/mL (≈ 0.324 µM), an MIC [5] of 1 µg/mL (≈ 3.24 µM) and an MIC [6] of 2 µg/mL (≈ 6.48 µM). The Control [7] was 74%, the Control [8] was 75% and the Control [9] was 63%. For the same compound, the MIC [10] was 10 µg/mL (≈ 32.4 µM), the MIC [11] was 0.3 µg/mL (≈ 0.972 µM) and the MIC [12] was 0.1 µg/mL (≈ 0.324 µM). For the same compound, the MIC [13] was 0.3 µg/mL (≈ 0.972 µM).

`O=c1[nH]c(=O)n([C@H]2C[C@H](O)[C@@H](CO)O2)cc1CCF` showed a Control [1] of 86%, a Control [2] of 97% and a Control [3] of 60%. It also gave an MIC [4] of 0.03 µg/mL (≈ 0.109 µM), an MIC [5] of 1 µg/mL (≈ 3.65 µM) and an MIC [6] of 1.5 µg/mL (≈ 5.47 µM). It also gave a Control [7] of 97%, a Control [8] of 94% and a Control [9] of 71%. The MIC [10] was 3 µg/mL (≈ 10.9 µM), the MIC [11] was 0.1 µg/mL (≈ 0.365 µM) and the MIC [12] was 3 µg/mL (≈ 10.9 µM). The MIC [13] was 0.58 µg/mL (≈ 2.11 µM).

For `O=c1[nH]c(=O)n(C2O[C@H](CO)[C@@H](O)[C@@H]2O)cc1CCCl` (stereo partly drawn), the MIC [4] was 30 µg/mL (≈ 97.8 µM), the MIC [5] was 100 µg/mL (≈ 326 µM) and the MIC [10] was 100 µg/mL (≈ 326 µM). It also gave an MIC [11] of 30 µg/mL (≈ 97.8 µM).

Compound `Cc1cn([C@@H]2O[C@H](CO)[C@@H](O)[C@@H]2F)c(=O)[nH]c1=O` [5-METHYL-2'-FLUOROARAURACIL] has a Control [1] of 3%, a Control [2] of 36% and a Control [3] of 0%. The MIC [4] was 0.3 µg/mL (≈ 1.15 µM), the MIC [5] was 0.1 µg/mL (≈ 0.384 µM) and the MIC [6] was 0.02 µg/mL (≈ 0.0769 µM). The Control [7] was 6%, the Control [8] was 7% and the Control [9] was 0%. The MIC [10] was 0.3 µg/mL (≈ 1.15 µM), the MIC [11] was 0.03 µg/mL (≈ 0.115 µM) and the MIC [12] was 0.001 µg/mL (≈ 0.00384 µM). The MIC [13] was 0.04 µg/mL (≈ 0.154 µM).

Work on `O=c1[nH]c(=O)n([C@H]2C[C@H](O)[C@@H](CO)O2)cc1/C=C/Br` [BRIVUDINE] yielded a Control [1] of 68%, a Control [2] of 79% and a Control [3] of 31%. It also gave an MIC [4] of 0.01 µg/mL (≈ 0.03 µM), an MIC [5] of 3 µg/mL (≈ 9.01 µM) and an MIC [6] of 2.3 µg/mL (≈ 6.9 µM). The Control [7] was 71%, the Control [8] was 74% and the Control [9] was 55%. The MIC [10] was 30 µg/mL (≈ 90.1 µM), the MIC [11] was 0.001 µg/mL (≈ 0.003 µM) and the MIC [12] was 0.001 µg/mL (≈ 0.003 µM). For the same compound, the MIC [13] was 0.007 µg/mL (≈ 0.021 µM).

Work on `O=c1[nH]c(=O)n([C@@H]2O[C@H](CO)[C@@H](O)[C@@H]2F)cc1I` [FIALURIDINE] yielded a Control [1] of 13%, a Control [2] of 49% and a Control [3] of 0%. For the same compound, the MIC [4] was 0.01 µg/mL (≈ 0.0269 µM), the MIC [5] was 0.1 µg/mL (≈ 0.269 µM) and the MIC [6] was 0.02 µg/mL (≈ 0.0538 µM). For the same compound, the Control [7] was 6%, the Control [8] was 37% and the Control [9] was 0%. The MIC [10] was 0.1 µg/mL (≈ 0.269 µM), the MIC [11] was 0.01 µg/mL (≈ 0.0269 µM) and the MIC [12] was 0.003 µg/mL (≈ 0.00806 µM). It also gave an MIC [13] of 0.02 µg/mL (≈ 0.0538 µM).

For `O=c1[nH]c(=O)n([C@H]2C[C@H](O)[C@@H](CO)O2)cc1I` [IDOXURIDINE], the Control [1] was 20%, the Control [2] was 61% and the Control [3] was 0%. It also gave an MIC [4] of 0.3 µg/mL (≈ 0.847 µM), an MIC [5] of 0.3 µg/mL (≈ 0.847 µM) and an MIC [6] of 0.91 µg/mL (≈ 2.57 µM). For the same compound, the Control [7] was 34%, the Control [8] was 61% and the Control [9] was 16%. The MIC [10] was 1 µg/mL (≈ 2.82 µM), the MIC [11] was 0.1 µg/mL (≈ 0.282 µM) and the MIC [12] was 10 µg/mL (≈ 28.2 µM). The MIC [13] was 0.2 µg/mL (≈ 0.565 µM).
